Data: ChEMBL document CHEMBL1138759, “Nonpeptide alphavbeta3 antagonists. Part 11: discovery and preclinical evaluation of potent alphavbeta3 antagonists for the prevention and treatment of osteoporosis” (J Med Chem, 2004)
pIC50: −log10 of the molar value.

How the values were obtained:
[1] = Partition coefficient (logP); type: physicochemical; settings: octanol/water
Method in brief: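 log P measured as partition between octanol and pH 7.4 buffer.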

[2] = Clearance value in dog at 0.2 mg/kg dose in intravenous and 1 mg/kg of peroral; type: ADME, organism-based, Canis lupus familiaris; settings: in vivo
Method in brief: (§1)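 Dogs given compound in water at 0.2 mpk iv and 1 mpk po; oral bioavailability, plasma clearance and plasma half-life derived from plasma levels.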

[3] = Half life in dog at 0.2 mg/kg dose in intravenous and 1 mg/kg of peroral; type: ADME, organism-based, Canis lupus familiaris; settings: in vivo; method in brief: as §1
[4] = Bioavailability in dog (dose 0.2 mg/kg i.v. and 1 mg/kg p.o.); type: ADME, organism-based, Canis lupus familiaris; settings: in vivo, po; method in brief: as §1
[5] = h-Protein binding value of the compound; type: ADME; design: concentration or dose not given beside the values; settings: human
Method in brief: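 Binding in human plasma determined by high-throughput ultrafiltration of diluted plasma in pH 7.4 buffer.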

[6] = molecular target: Integrin alpha-V/beta-3 (Homo sapiens, UniProt P05106+P06756); experiment: Inhibitory activity against alpha v beta-3 receptor using scintillation proximity assay (SPAV3); type: protein-complex assay
Integrin alpha-V/beta-3, sequence (P05106 27-788 limits assumed): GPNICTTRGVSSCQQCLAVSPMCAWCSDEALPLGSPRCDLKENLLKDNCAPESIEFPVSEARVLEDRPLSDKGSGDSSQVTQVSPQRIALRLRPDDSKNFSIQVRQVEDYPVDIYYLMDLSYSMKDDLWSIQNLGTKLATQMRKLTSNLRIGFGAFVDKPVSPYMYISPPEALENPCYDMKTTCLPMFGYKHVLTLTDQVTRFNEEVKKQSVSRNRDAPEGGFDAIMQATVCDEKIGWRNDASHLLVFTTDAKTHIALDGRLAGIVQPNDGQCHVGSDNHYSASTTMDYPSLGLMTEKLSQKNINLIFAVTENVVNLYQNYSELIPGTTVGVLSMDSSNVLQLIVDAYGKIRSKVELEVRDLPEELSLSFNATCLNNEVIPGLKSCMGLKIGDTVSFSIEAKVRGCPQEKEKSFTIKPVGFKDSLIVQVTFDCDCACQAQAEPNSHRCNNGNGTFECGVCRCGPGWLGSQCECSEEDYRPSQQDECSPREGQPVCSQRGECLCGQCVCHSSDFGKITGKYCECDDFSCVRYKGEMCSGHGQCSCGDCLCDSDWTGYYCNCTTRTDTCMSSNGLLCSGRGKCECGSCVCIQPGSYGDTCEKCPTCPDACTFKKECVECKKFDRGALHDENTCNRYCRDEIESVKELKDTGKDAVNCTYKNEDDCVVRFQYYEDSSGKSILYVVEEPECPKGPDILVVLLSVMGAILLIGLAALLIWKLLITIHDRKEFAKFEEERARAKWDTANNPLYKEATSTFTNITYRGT
Integrin alpha-V/beta-3, sequence (P06756 31-889 limits assumed): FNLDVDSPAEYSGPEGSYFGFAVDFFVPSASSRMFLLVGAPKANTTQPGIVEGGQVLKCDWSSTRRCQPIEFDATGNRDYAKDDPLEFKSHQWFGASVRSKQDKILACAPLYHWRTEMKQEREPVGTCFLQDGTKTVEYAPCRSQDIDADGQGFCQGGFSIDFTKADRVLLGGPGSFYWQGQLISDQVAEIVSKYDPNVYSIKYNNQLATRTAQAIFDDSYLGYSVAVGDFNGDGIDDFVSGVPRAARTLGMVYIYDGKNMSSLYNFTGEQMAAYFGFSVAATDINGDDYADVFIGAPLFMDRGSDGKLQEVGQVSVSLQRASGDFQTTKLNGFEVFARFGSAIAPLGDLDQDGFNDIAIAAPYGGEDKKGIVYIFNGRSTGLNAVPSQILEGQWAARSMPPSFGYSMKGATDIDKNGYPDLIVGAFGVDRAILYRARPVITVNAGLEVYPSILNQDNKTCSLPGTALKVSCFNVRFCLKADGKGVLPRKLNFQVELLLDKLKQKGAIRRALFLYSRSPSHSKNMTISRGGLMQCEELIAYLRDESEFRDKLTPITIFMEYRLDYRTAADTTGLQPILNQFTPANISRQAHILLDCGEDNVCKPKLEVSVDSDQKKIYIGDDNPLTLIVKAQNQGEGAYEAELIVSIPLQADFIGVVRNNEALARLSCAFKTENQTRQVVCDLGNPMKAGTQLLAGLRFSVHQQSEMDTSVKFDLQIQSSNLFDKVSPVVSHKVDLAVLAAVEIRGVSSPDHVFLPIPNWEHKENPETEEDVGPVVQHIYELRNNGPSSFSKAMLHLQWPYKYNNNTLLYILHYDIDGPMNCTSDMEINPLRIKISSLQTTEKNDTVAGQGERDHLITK
Integrin alpha-V/beta-3, sequence (P06756 891-1048 limits assumed): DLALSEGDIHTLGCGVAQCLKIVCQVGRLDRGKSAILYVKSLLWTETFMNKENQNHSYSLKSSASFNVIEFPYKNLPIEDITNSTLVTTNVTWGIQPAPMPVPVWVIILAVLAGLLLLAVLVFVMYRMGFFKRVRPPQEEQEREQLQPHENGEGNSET

[7] = tested on: Rattus norvegicus; experiment: Effect on distal femoral metaphysis (DFM)-bone mineral density (BMD) in ovariectomized female rats; OVX + 5e dosed orally 20 mg/kg/d; settings: route oral
[8] = Clearance value in monkey at 0.2 mg/kg dose in intravenous and 1 mg/kg of peroral; type: ADME, organism-based; settings: cercopithecidae, in vivo
[9] = Clearance value in rat at 0.5 mg/kg dose in intravenous and 1 mg/kg of peroral; type: ADME, organism-based; settings: in vivo
[10] = tested on: Rattus norvegicus; experiment: Effect on distal femoral metaphysis (DFM)-bone mineral density (BMD) in ovariectomized female rats; OVX + 5e dosed orally 30 mg/kg/d; settings: route oral
[11] = Half life in monkey at 0.2 mg/kg dose in intravenous and 1 mg/kg of peroral; type: ADME, organism-based; settings: cercopithecidae, in vivo
[12] = Bioavailability in rat (dose 0.5 mg/kg i.v. 1 mg/kg of p.o.); type: ADME, organism-based; settings: in vivo, po
[13] = Bioavailability in monkey (dose 0.2 mg/kg i.v. and 1 mg/kg p.o.); type: ADME, organism-based; settings: cercopithecidae, in vivo, po
[14] = Half life in rat at 0.5 mg/kg dose in intravenous and 1 mg/kg of peroral; type: ADME, organism-based; settings: in vivo
[15] = tested on: Rattus norvegicus; experiment: Effect on distal femoral metaphysis (DFM)-bone mineral density (BMD) in ovariectomized female rats; OVX + 5f dosed orally 3 mg/kg; type: functional; settings: route oral
Method in brief: (§2)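 Female rats ovariectomized, then dosed orally q.d. at 1, 3 or 10 mg/kg starting within 24 h, for 28 days. Comparators were sham-operated rats, OVX rats on vehicle, and OVX rats on alendronate 0.003 mg/kg/d s.c. BMD (mg/cm2) measured at the distal femoral metaphysis, given as mean ± SEM. Groups compared by Kruskal–Wallis ANOVA with Student–Newman–Keuls post-hoc test.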

[16] = tested on: Rattus norvegicus; experiment: Effect on distal femoral metaphysis (DFM)-bone mineral density (BMD) in ovariectomized female rats; OVX + 5f dosed orally 10 mg/kg; type: functional; settings: route oral; method in brief: as §2
[17] = tested on: Rattus norvegicus; experiment: Effect on distal femoral metaphysis (DFM)-bone mineral density (BMD) in ovariectomized female rats; OVX + 5f dosed orally 1 mg/kg; type: functional; settings: route oral; method in brief: as §2

## O=C(O)C[C@H](CCCCCCc1ccc2c(n1)NCCC2)c1cnc2ccccc2c1
[1]; read-out: logP
  logP: 2.39
[2]
  clearance: 3 mL/min/kg
[3]
  half-life: 5 h
[4]
  bioavailability: 65%
[5]
  Activity: > 99.9%
[6]
  pIC50: 9.70

## O=C(O)CC(/C=C/CCCCc1ccc2c(n1)NCCC2)c1cccc(F)c1 (stereo not drawn)
[6]
  pIC50: 8.14

## CC(C)c1ncc([C@@H](CCCCCCc2ccc3c(n2)NCCC3)CC(=O)O)cn1
[1]; read-out: logP
  logP: 1.32
[5]
  Activity: 99%
[6]
  pIC50: 9.28

## O=C(O)CC(NC(=O)CCCCc1ccc2c(n1)NCCC2)c1cncnc1 (stereo not drawn)
[1]; read-out: logP
  logP: -1.2
[2]
  clearance: 26 mL/min/kg
[4]
  bioavailability: 10%
[5]
  Activity: 44%

## O=C(O)C[C@H](CCCCCCc1ccc2c(n1)NCCC2)c1ccc2c(c1)OCC2
[1]; read-out: logP
  logP: 2.39
[2]
  clearance: 7.9 mL/min/kg
[3]
  half-life: 5.8 h
[4]
  bioavailability: > 99%
[5]
  Activity: 99.9%
[6]
  pIC50: 9.68

## O=C(O)C[C@H](CCCCCCc1ccc2c(n1)NCCC2)c1cncnc1
[7]
  DFM: 150.8 mg/cm2
[1]; read-out: logP
  logP: 0.1
[2]
  clearance: 3.9 mL/min/kg
[8]
  clearance: 19 mL/min/kg
[9]
  clearance: 30 mL/min/kg
[10]
  DFM: 153.2 mg/cm2
[11]
  half-life: 2.3 h
[12]
  bioavailability: 45%
[13]
  bioavailability: 46%
[3]
  half-life: 6.4 h
[14]
  half-life: 4.5 h
[4]
  bioavailability: 66%
[5]
  Activity: 94%
[6]
  pIC50: 10.15

## Cc1ncc([C@@H](CCCCCCc2ccc3c(n2)NCCC3)CC(=O)O)cn1
[1]; read-out: logP
  logP: 0.43
[2]
  clearance: 2.5 mL/min/kg
[15]
  DFM: 173 mg/cm2
[8]
  clearance: 4.5 mL/min/kg
[9]
  clearance: 3.6 mL/min/kg
[16]
  DFM: 176 mg/cm2
[11]
  half-life: 17 h
[12]
  bioavailability: 100%
[13]
  bioavailability: 75%
[3]
  half-life: 9.5 h
[14]
  half-life: 5.1 h
[17]
  DFM: 158.3 mg/cm2
[4]
  bioavailability: 83%
[5]
  Activity: 96%
[6]
  pIC50: 10.10

## O=C(O)C[C@H](NC(=O)CCCCc1ccc2c(n1)NCCC2)c1cccc(F)c1
[6]
  pIC50: 7.56

## O=C(O)CC(CCCCCCc1ccc2c(n1)NCCC2)c1cccc(F)c1 (stereo not drawn)
[6]
  pIC50: 9.03

## COc1ccc([C@@H](CCCCCCc2ccc3c(n2)NCCC3)CC(=O)O)cn1
[1]
  logP: 1.67
[2]
  clearance: 5.1 mL/min/kg
[3]
  half-life: 9.5 h
[4]
  bioavailability: 49%
[5]
  Activity: 99.5%
[6]
  pIC50: 9.19

## COc1ncc([C@@H](CCCCCCc2ccc3c(n2)NCCC3)CC(=O)O)cn1
[1]; read-out: logP
  logP: 0.65
[2]
  clearance: 4.3 mL/min/kg
[3]
  half-life: 6.8 h
[4]
  bioavailability: 100%
[5]
  Activity: 97%
[6]
  pIC50: 9.96
